Assay results published in ChEMBL document CHEMBL5257027 (Eur J Med Chem, 2016).
Values belong to the compound of their own block, whether it stands above or below them.

How the values were obtained:
[1] = test system: SK-MEL-5; test: Antiproliferative activity against human SK-MEL-5 cells assessed as reduction in cell growth; assay type: functional
Outline: (§1)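 NCI five-dose testing across the 58-line panel gives GI50, TGI and LC50 for each line. Subpanel lines report mean GI50 for each of the nine cancer types.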

[2] = test system: PC-3; test: Antiproliferative activity against human PC-3 cells assessed as reduction in cell growth; assay type: functional; outline: as §1
[3] = test system: NCI/ADR-RES; test: Antiproliferative activity against human NCI/ADR-RES cells assessed as reduction in cell growth; assay type: functional; outline: as §1
[4] = test system: MDA-MB-468; test: Antiproliferative activity against human MDA-MB-468 cells assessed as reduction in cell growth; assay type: functional; outline: as §1
[5] = test system: SNB-75; test: Antiproliferative activity against human SNB-75 cells assessed as reduction in cell growth; assay type: functional; outline: as §1
[6] = test system: COLO 205; test: Antiproliferative activity against human COLO 205 cells assessed as reduction in cell growth; assay type: functional; outline: as §1
[7] = test system: RXF 393; test: Antiproliferative activity against human RXF 393 cells assessed as reduction in cell growth; assay type: functional; outline: as §1
[8] = test system: K562; test: Antiproliferative activity against human K562 cells assessed as reduction in cell growth; assay type: functional; outline: as §1
[9] = test system: HOP-92; test: Antiproliferative activity against human HOP-92 cells assessed as reduction in cell growth; assay type: functional; outline: as §1
[10] = test system: HCT-15; test: Antiproliferative activity against human HCT-15 cells assessed as reduction in cell growth; assay type: functional; outline: as §1
[11] = Antiproliferative activity against human Panel NCI-58 (58 Carcinoma cell lines) assessed as reduction in mean cell growth at 10 uM; assay type: functional; set-up: scale not given: the % may be the effect or the level left
Outline: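 NCI 58-cell-line screen covering leukemia, NSCLC, colon, CNS, melanoma, ovarian, renal, prostate and breast lines. Compounds given once at […] (micromolar per the line). Percent inhibition taken as 100 minus growth percent. Panel line reports the mean over all 58 lines.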

[12] = test system: NCI/ADR-RES; test: Cytotoxicity against human NCI/ADR-RES cells; assay type: functional
Outline: (§2)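 Run in the US NCI 58-cell-line screen covering nine cancer types (leukemia, NSCLC, colon, CNS, melanoma, ovarian, renal, prostate, breast). Five-dose mode gave GI50, TGI and LC50 values for each cell line. In the single-dose pre-screen, % inhibition was taken as 100 minus growth percentage.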

[13] = molecular target: Serine/threonine-protein kinase B-raf (Homo sapiens) (UniProt P15056); test: Inhibition of B-RAF (unknown origin) at 10 uM using […] as substrate incubated for 40 mins in presence of [gamma33P]ATP by scintillation counting based hotspot kinase assay relative to control
Sequence of Serine/threonine-protein kinase B-raf (Homo sapiens) (P15056 whole entry): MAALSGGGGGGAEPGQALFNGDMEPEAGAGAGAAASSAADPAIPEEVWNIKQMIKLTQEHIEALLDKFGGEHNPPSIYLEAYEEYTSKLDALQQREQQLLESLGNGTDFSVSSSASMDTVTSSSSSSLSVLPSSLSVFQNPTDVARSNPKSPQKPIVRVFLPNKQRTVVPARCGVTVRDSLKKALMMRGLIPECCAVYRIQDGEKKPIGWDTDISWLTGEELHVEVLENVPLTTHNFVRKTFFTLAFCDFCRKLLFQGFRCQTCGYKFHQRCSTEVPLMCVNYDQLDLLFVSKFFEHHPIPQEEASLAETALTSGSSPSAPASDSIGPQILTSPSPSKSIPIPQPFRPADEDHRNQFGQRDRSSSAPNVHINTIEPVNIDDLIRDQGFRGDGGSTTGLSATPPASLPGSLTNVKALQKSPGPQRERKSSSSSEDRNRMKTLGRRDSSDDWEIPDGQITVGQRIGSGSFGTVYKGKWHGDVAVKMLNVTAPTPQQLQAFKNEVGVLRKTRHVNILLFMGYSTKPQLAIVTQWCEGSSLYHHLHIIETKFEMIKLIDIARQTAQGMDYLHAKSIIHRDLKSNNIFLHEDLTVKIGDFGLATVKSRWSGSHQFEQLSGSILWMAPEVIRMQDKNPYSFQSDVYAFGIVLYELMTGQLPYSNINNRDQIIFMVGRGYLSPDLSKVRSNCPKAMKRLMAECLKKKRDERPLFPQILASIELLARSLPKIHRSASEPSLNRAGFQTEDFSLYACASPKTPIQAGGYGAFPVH

[14] = species: Homo sapiens; test: Inhibition of ABL […] mutant (unknown origin) at 10 uM using […] as substrate incubated for 40 mins in presence of [gamma33P]ATP by scintillation counting based hotspot kinase assay relative to control
[15] = test system: Panel ovarian (Carcinoma cell lines); test: Antiproliferative activity against human Panel ovarian (7 Carcinoma cell lines) assessed as reduction in mean cell growth; assay type: functional; outline: as §1
[16] = test system: Panel prostate (Carcinoma cell lines); test: Antiproliferative activity against human Panel prostate (2 Carcinoma cell lines) assessed as reduction in mean cell growth; assay type: functional; outline: as §1
[17] = test system: Panel CNS (Carcinoma cell lines); test: Antiproliferative activity against human Panel CNS (6 Carcinoma cell lines) assessed as reduction in mean cell growth; assay type: functional; outline: as §1
[18] = molecular target: Epidermal growth factor receptor (Homo sapiens) (UniProt P00533); test: Inhibition of EGFR (unknown origin) at 10 uM using […] as substrate incubated for 40 mins in presence of [gamma33P]ATP by scintillation counting based hotspot kinase assay relative to control
Sequence of Epidermal growth factor receptor (Homo sapiens) (P00533 whole entry): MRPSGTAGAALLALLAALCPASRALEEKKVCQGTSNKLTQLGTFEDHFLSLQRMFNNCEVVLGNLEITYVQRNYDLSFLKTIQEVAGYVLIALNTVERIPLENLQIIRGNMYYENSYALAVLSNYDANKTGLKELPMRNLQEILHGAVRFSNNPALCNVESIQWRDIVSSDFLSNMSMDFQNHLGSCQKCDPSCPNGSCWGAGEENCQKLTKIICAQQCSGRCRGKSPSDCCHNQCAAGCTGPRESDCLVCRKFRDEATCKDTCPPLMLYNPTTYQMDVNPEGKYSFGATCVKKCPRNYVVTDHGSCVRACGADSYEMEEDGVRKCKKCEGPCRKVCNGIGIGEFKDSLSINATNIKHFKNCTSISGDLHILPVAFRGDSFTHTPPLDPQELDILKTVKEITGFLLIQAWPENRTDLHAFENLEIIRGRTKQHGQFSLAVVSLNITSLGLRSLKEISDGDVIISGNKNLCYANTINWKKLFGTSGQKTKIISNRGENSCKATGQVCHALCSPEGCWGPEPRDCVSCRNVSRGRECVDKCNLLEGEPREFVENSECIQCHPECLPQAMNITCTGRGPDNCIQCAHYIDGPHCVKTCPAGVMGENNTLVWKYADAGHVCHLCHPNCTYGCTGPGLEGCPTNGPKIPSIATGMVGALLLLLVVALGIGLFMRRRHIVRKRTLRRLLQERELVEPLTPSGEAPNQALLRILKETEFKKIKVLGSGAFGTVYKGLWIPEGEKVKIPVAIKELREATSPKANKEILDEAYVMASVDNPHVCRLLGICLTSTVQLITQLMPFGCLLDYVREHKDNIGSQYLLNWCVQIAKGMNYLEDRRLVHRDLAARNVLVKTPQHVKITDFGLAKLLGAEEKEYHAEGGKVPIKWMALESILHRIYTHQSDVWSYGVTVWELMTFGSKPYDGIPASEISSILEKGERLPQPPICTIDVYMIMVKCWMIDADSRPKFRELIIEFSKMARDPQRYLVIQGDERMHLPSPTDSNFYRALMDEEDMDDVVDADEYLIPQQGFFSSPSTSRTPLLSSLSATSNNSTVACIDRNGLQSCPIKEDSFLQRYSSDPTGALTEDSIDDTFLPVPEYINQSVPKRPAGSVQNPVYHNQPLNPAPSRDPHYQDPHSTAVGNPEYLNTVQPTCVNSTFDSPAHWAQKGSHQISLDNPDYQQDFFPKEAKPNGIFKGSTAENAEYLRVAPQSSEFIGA

[19] = test system: PC-3; test: Antiproliferative activity against human PC-3 cells assessed as total growth inhibition; assay type: functional; outline: as §1
[20] = test system: Panel colon (Carcinoma cell lines); test: Antiproliferative activity against human Panel colon (7 Carcinoma cell lines) assessed as reduction in mean cell growth; assay type: functional; outline: as §1
[21] = test system: HOP-92; test: Cytotoxicity against human HOP-92 cells; assay type: functional; outline: as §2
[22] = test system: COLO 205; test: Antiproliferative activity against human COLO 205 cells assessed as total growth inhibition; assay type: functional; outline: as §1
[23] = test system: HCT-15; test: Antiproliferative activity against human HCT-15 cells assessed as total growth inhibition; assay type: functional; outline: as §1
[24] = test system: K562; test: Antiproliferative activity against human K562 cells assessed as total growth inhibition; assay type: functional; outline: as §1
[25] = test system: Panel leukemia (Carcinoma cell lines); test: Antiproliferative activity against human Panel leukemia (5 Carcinoma cell lines) assessed as reduction in mean cell growth; assay type: functional; outline: as §1
[26] = test system: Serine/threonine-protein kinase B-raf (Homo sapiens), P15056 [V600E]; test: Inhibition of B-RAF V600E mutant (unknown origin) at 10 uM using […] as substrate incubated for 40 mins in presence of [gamma33P]ATP by scintillation counting based hotspot kinase assay relative to control
Sequence of Serine/threonine-protein kinase B-raf (Homo sapiens), P15056 [V600E] (P15056 whole entry V600E): as the sequence (P15056 whole entry) above, with V600E counted along it

[27] = Antiproliferative activity against human Panel non-small cell lung cancer (8 Carcinoma cell lines) assessed as reduction in mean cell growth; assay type: functional; conditions: Non-small cell lung cancer cell line; outline: as §1
[28] = test system: MDA-MB-468; test: Antiproliferative activity against human MDA-MB-468 cells assessed as total growth inhibition; assay type: functional; outline: as §1
[29] = test system: PC-3; test: Cytotoxicity against human PC-3 cells; assay type: functional; outline: as §2
[30] = test system: SNB-75; test: Cytotoxicity against human SNB-75 cells; assay type: functional; conditions: read-out: LC50 (the source's name); outline: as §2
[31] = test system: K562; test: Cytotoxicity against human k562 cells; assay type: functional; conditions: read-out: LC50 (the source's name); outline: as §2
[32] = test system: NCI/ADR-RES; test: Antiproliferative activity against human NCI/ADR-RES cells assessed as total growth inhibition; assay type: functional; outline: as §1
[33] = test system: SNB-75; test: Antiproliferative activity against human SNB-75 cells assessed as total growth inhibition; assay type: functional; outline: as §1
[34] = test system: SK-MEL-5; test: Cytotoxicity against human SK-MEL-5 cells; assay type: functional; outline: as §2
[35] = test system: SK-MEL-5; test: Antiproliferative activity against human SK-MEL-5 cells assessed as total growth inhibition; assay type: functional; outline: as §1
[36] = test system: HCT-15; test: Cytotoxicity against human HCT-15 cells; assay type: functional; conditions: read-out: LC50 (the source's name); outline: as §2
[37] = molecular target: RAF proto-oncogene serine/threonine-protein kinase (Homo sapiens, UniProt P04049); test: Inhibition of RAF1 (unknown origin) at 10 uM using […] as substrate incubated for 40 mins in presence of [gamma33P]ATP by scintillation counting based hotspot kinase assay relative to control
Sequence of RAF proto-oncogene serine/threonine-protein kinase (P04049 whole entry): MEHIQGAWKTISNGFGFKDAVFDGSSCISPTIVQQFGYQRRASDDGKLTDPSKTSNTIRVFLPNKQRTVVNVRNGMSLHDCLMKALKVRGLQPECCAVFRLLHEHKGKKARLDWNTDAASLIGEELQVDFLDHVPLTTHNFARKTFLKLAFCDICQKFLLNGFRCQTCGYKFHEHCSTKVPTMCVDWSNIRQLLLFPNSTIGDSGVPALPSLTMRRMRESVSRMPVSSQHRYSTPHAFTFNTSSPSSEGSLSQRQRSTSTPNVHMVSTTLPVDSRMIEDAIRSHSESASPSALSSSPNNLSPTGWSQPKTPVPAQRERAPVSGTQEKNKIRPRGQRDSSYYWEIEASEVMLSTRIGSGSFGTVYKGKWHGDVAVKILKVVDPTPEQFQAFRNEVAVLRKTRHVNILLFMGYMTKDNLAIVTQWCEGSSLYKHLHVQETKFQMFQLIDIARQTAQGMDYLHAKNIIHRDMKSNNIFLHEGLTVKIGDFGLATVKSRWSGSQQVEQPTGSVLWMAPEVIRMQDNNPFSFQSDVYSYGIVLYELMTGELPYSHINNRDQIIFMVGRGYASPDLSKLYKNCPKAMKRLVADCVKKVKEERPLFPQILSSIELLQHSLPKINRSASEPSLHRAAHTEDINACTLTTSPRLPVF

[38] = test system: RXF 393; test: Cytotoxicity against human RXF 393 cells; assay type: functional; outline: as §2
[39] = test system: COLO 205; test: Cytotoxicity against human COLO 205 cells; assay type: functional; outline: as §2
[40] = test system: Panel breast (Carcinoma cell lines); test: Antiproliferative activity against human Panel breast (6 Carcinoma cell lines) assessed as reduction in mean cell growth; assay type: functional; outline: as §1
[41] = molecular target: Tyrosine-protein kinase ABL1 (Homo sapiens) (UniProt P00519); test: Inhibition of ABL (unknown origin) at 10 uM using […] as substrate incubated for 40 mins in presence of [gamma33P]ATP by scintillation counting based hotspot kinase assay relative to control
Sequence of Tyrosine-protein kinase ABL1 (Homo sapiens) (P00519 whole entry): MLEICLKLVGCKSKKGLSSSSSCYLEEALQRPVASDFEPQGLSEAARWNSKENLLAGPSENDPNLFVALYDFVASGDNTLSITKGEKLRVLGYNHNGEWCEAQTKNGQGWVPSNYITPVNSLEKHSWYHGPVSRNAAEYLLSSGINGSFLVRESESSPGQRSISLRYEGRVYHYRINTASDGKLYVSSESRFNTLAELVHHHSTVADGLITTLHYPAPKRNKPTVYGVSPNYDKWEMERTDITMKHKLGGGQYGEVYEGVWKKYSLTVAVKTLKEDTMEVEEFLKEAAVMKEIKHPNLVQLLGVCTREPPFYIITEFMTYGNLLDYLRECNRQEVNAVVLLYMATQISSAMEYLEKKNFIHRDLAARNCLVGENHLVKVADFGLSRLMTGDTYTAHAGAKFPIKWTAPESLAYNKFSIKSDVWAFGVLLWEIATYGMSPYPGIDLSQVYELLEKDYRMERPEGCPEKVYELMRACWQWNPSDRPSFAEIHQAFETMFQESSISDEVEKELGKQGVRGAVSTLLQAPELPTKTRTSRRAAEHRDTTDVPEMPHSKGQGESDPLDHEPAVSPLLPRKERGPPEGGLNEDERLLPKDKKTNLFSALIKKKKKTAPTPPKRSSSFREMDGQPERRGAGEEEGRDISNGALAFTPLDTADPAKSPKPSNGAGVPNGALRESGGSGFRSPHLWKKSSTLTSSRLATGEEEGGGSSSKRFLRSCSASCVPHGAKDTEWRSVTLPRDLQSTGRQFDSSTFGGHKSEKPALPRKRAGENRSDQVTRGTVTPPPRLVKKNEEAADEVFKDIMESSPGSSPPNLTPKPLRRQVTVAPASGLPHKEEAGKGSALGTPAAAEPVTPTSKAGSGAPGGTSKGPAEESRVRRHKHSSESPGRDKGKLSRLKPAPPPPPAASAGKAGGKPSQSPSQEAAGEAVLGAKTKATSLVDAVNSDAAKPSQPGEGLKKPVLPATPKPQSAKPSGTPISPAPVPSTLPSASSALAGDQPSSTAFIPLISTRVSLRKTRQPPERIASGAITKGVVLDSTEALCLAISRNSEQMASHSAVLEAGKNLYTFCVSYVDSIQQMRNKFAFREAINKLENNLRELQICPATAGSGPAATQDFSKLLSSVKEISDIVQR

[42] = test system: RXF 393; test: Antiproliferative activity against human RXF 393 cells assessed as total growth inhibition; assay type: functional; outline: as §1
[43] = test system: HOP-92; test: Antiproliferative activity against human HOP-92 cells assessed as total growth inhibition; assay type: functional; outline: as §1
[44] = test system: Panel melanoma (Carcinoma cell lines); test: Antiproliferative activity against human Panel melanoma (9 Carcinoma cell lines) assessed as reduction in mean cell growth; assay type: functional; outline: as §1
[45] = test system: Panel renal (Carcinoma cell lines); test: Antiproliferative activity against human Panel renal (8 Carcinoma cell lines) assessed as reduction in mean cell growth; assay type: functional; outline: as §1
[46] = molecular target: Mitogen-activated protein kinase 14 (Homo sapiens) (UniProt Q16539); test: Inhibition of MAPK14 (p38 alpha) (unknown origin) at 10 uM using […] as substrate incubated for 40 mins in presence of [gamma33P]ATP by scintillation counting based hotspot kinase assay relative to control
Sequence of Mitogen-activated protein kinase 14 (Homo sapiens) (Q16539 whole entry): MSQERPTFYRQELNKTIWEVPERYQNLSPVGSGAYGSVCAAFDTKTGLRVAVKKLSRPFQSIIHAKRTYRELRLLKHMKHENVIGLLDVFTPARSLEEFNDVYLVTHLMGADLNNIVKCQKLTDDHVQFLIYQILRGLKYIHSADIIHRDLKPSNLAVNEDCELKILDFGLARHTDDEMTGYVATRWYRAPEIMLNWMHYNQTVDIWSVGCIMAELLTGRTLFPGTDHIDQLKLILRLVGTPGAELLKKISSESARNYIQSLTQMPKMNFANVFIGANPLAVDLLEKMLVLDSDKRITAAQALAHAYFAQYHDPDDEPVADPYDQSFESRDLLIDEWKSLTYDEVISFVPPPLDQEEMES

GI50 [1]: 1.54 µM
GI50 [2]: 3.18 µM
GI50 [4]: 1.95 µM
GI50 [6]: 3.33 µM
GI50 [8]: 3.69 µM
GI50 [10]: 3.4 µM
SMILES: COc1cccc(-c2nn(-c3ccccc3)cc2-c2ccnc(NCCCNC(=O)c3cccc(C(F)(F)F)c3)c2)c1
GI50 [3]: 3.54 µM
GI50 [5]: 17 µM
GI50 [7]: 2.2 µM
GI50 [9]: 2.48 µM

SMILES: COc1cccc(-c2nn(-c3ccccc3)cc2-c2ccnc(NCCNC(=O)Nc3cccc(C(F)(F)F)c3)c2)c1
Activity [11]: >80%
LC50 [12]: 100 µM
GI50 [1]: 1.73 µM
inhibition [13]: 14%
inhibition [14]: 2.92%
GI50 [15]: 2.54 µM
GI50 [2]: 2.02 µM
GI50 [16]: 3.09 µM
GI50 [17]: 2.07 µM
inhibition [18]: -2.09%
TGI [19]: 15.7 µM
GI50 [3]: 2.22 µM
GI50 [20]: 1.98 µM
LC50 [21]: 100 µM
TGI [22]: 3.34 µM
TGI [23]: 4.7 µM
TGI [24]: 100 µM
GI50 [4]: 1.7 µM
GI50 [25]: 2.04 µM
inhibition [26]: 36.2%
GI50 [27]: 2.03 µM
TGI [28]: 3.5 µM
LC50 [29]: 100 µM
GI50 [5]: 1.62 µM
GI50 [6]: 1.88 µM
GI50 [7]: 1.53 µM
CC50 [30]: 100 µM
CC50 [31]: 100 µM
GI50 [8]: 2.13 µM
TGI [32]: 5.75 µM
TGI [33]: 100 µM
LC50 [34]: 7.82 µM
TGI [35]: 3.55 µM
CC50 [36]: 100 µM
inhibition [37]: 45.1%
LC50 [38]: 25 µM
LC50 (lethal concentration 50%) [39]: 6.95 µM
GI50 [9]: 1.46 µM
GI50 [40]: 2.23 µM
inhibition [41]: 13.4%
TGI [42]: 4.63 µM
TGI [43]: 7.65 µM
GI50 [10]: 1.7 µM
GI50 [44]: 1.91 µM
GI50 [45]: 2.14 µM

SMILES: O=C(NCCCNc1cc(-c2cn(-c3ccccc3)nc2-c2cccc(O)c2)ccn1)c1ccccc1
Activity [11]: >80%
LC50 [12]: 100 µM
GI50 [1]: 1.49 µM
inhibition [13]: 10.8%
inhibition [14]: 9.61%
GI50 [15]: 4.17 µM
GI50 [2]: 2.1 µM
GI50 [16]: 3.69 µM
GI50 [17]: 3.6 µM
inhibition [18]: 3.72%
TGI [19]: 15.2 µM
GI50 [3]: 2.67 µM
GI50 [20]: 2.3 µM
LC50 [21]: 100 µM
TGI [22]: 3.67 µM
TGI [23]: 5.12 µM
GI50 [4]: 1.38 µM
GI50 [25]: 1.62 µM
inhibition [26]: 34.4%
GI50 [27]: 3.4 µM
TGI [28]: 3.36 µM
LC50 [29]: 100 µM
GI50 [5]: 1.68 µM
GI50 [6]: 1.71 µM
GI50 [7]: 1.97 µM
CC50 [30]: 100 µM
CC50 [31]: 100 µM
GI50 [8]: 0.75 µM
TGI [32]: 9.79 µM
TGI [33]: 46.9 µM
LC50 [34]: 6.54 µM
TGI [35]: 3.12 µM
CC50 [36]: 100 µM
inhibition [37]: 39.6%
LC50 [38]: 100 µM
LC50 (lethal concentration 50%) [39]: 7.88 µM
GI50 [9]: 1.7 µM
GI50 [40]: 2.13 µM
inhibition [46]: 74.5%
inhibition [41]: 16%
TGI [42]: 6.2 µM
TGI [43]: 24.5 µM
GI50 [10]: 1.51 µM
GI50 [44]: 2.3 µM
GI50 [45]: 3.63 µM
